# Bioassay records from PubChem BioAssay.
# Sampled rows, rich in hits. Any-hit rate of the full collection: about 0.99%.
# NPR2 activator: human GC-B receptor activators, primary screen, HEK293 GC-B cells, cGMP TR-FRET, EC30 CNP | 0% at EC30 CNP, 100% saturating CNP | hit rate 0.11% among 370,000 | activation, % at 10 µM;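 active means activation at 10 µM reaching about 35% in either raw or pattern-adjusted values, limit read from the data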
# Casp6 inh: human caspase-6 inhibitors, primary screen, biochemical, VEID-R110 fluorescence, single point, set 2; purified caspase-6, Z-VEID-R110 cleavage fluorescence; inhibition, % at 12.5 µM; hit rate 0.53% among 350,000; AID 686996, 2013;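 active means mean inhibition across replicates at least about 35%, with every replicate also reaching that limit, limit read from the data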;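 further: 0% = median of neutral control wells and 100% = no fluorescence left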
# FN deposit inh: inhibitors of fibronectin matrix deposition, primary screen, AH1F cells, Alexa488-fibronectin fluorescence, plate reader. AH1F fibroblasts, overnight. inhibition, % at 12.6 µM. hit rate 0.086% among 350,000. AID 743247, 2014;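 active means mean inhibition across replicates of 30% or more, regardless of how many single replicates reach that level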;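 further: positive control wells lacked labelled fibronectin entirely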
#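 test system = AH1F fibroblasts assembling fluorescent fibronectin matrix | quantity = 10000 AH1F cells per well | buffer or medium = DMEM plus 2% serum, read in PBS | doses = single dose, pinned | incubation = 1 h cell attachment, overnight exposure to compound and label | detection = fluorescence at 485 nm excitation, 525 nm emission | read-out basis = inhibition from reduced deposited-fibronectin fluorescence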
# CaV13 FRET inh: Primary screen for inhibitors of IQ motif and Ca2+-dependent inactivation inhibitor domain binding in CACNA1D, Förster resonance energy transfer in living cells, … | HEK cells, CFP/YFP FRET ICDI-IQ, plate reader, 10 min; percent FRET-ratio fall versus neutral wells | inhibition, % at 12.3 µM | hit rate 0.098% among 340,000 | AID 743397;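 active means mean replicate inhibition of at least 30% and at least 1% of replicates passing that level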;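 further: 0% = median of the neutral control wells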
# NSD2 inh: NSD2 histone methyltransferase inhibitors, primary screen, biochemical, AlphaScreen, single concentration, set 2; Histone-lysine N-methyltransferase NSD2 (Homo sapiens), O96028; NSD2 peptide methylation, 120 min; inhibition, % at 12.5 µM; hit rate 0.54% among 310,000; in the data active means inhibition above about 50%
# GC-A act: GC-A stimulated cGMP production enhancers – HEK293 GC-A cells, cGMP TR-FRET, EC30 ANP, primary screen. hit rate 0.14% among 370,000. 0% at EC30 ANP, 100% saturating ANP. activation, % at 10 µM; in the data active means activation above about 40%
# AlphaScreen art: AlphaScreen signal interference with preloaded methylated product, dose response, artefact control for NSD2 inhibitor project, biochemical, cherry-picked samples. shares compounds with NSD2 inh. AlphaScreen artifact counterscreen, preloaded methylated H4 peptide. AC35, µM (doses to about 10 µM), inactives show at the top dose activity change, negative = signal loss. hit rate 9.4% among 1,500. AID 1053174, 2014; call rule not given here
# Active calls of the source: *; . = no result shown.
SMILES,NPR2 activator,Casp6 inh,FN deposit inh,CaV13 FRET inh,NSD2 inh,GC-A act,AlphaScreen art
COc1cccc(-c2ccc([C@@H]3[C@H](CO)N4CCCCN(C(=O)Cc5ccncc5)C[C@@H]34)cc2)c1,.,1,-4,.,.,.,.
COCCNC(=O)c1c(N)n(CCC(C)C)c2nc3ccccc3nc12,-6,.,.,-3,-55,-7,.
CCOc1cc(/C=C2\C(=O)NC(=O)N(CCc3ccc(F)cc3)C2=O)ccc1O,-5,10,1,-4,53*,9,-8%
CCCNC(=O)N1[C@@H]2Cn3c(ccc(-c4ccccc4OC)c3=O)[C@H]1[C@@H](C(=O)OC)[C@@H]2CO,.,3,4,.,.,.,.
CCOC(=O)c1c(NS(=O)(=O)c2ccccc2)n(CCCOC)c2nc3ccccc3nc12,9,.,6,-13,68*,8,5%
